Results: ChEMBL document CHEMBL4609990, “Design and synthesis of cyanamides as potent and selective N-acylethanolamine acid amidase inhibitors” (Bioorg Med Chem, 2020)
Blank lines part the entries; values can stand above or below the compound they belong to.

Tests used:
Cathepsin K = molecular target: T1, Cathepsin K (Homo sapiens, UniProt P43235); experiment: Inhibition of recombinant human Cathepsin K using Z-Phe-Arg-AMC as substrate preincubated with enzyme for 120 mins followed by substrate addition by fluorimetry analysis
T1 sequence (P43235 whole entry): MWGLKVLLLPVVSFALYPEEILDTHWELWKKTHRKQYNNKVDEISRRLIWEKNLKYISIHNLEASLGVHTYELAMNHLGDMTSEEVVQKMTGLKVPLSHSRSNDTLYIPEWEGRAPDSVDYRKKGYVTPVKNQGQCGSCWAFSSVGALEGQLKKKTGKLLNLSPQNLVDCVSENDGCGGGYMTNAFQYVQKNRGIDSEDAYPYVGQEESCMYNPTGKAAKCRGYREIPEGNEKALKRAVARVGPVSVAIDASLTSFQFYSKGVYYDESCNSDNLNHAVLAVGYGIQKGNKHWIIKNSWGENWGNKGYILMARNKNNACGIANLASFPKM

[1] = molecular target: T2, N-acylethanolamine-hydrolyzing acid amidase (Homo sapiens, UniProt Q02083); experiment: Inhibition of activated human NAAA using fluorogenic PAMCA and N-4-methylcoumarin as substrate incubated for 90 mins by fluorescence based assay
T2 sequence (Q02083 whole entry): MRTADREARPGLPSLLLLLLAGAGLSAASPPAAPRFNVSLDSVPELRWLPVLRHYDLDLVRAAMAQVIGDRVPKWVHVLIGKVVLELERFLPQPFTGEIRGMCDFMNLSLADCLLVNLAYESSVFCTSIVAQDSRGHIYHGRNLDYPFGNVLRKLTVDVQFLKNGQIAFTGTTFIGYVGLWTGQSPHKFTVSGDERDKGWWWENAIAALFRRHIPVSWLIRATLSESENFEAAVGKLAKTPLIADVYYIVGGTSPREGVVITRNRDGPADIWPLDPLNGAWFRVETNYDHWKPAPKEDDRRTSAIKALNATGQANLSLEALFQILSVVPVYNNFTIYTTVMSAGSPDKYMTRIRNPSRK
How it was run: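 Purified activated hNAAA (final 0.25 µg/mL) in 100 mM citrate-phosphate pH 4.5, 3 mM DTT, 0.1% Triton X-100, 0.05% BSA, 150 mM NaCl; compound in DMSO preincubated 90 min at room temperature. PAMCA added (final 5 µM), reaction at 37 °C for 90 min, fluorescence ex 360/em 460 nm read every 10 min. RFU converted to AMC via AMC standard curve. IC50 from eight concentrations, triplicate.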

[2] = molecular target: T3, Fatty-acid amide hydrolase 1 (Homo sapiens) (UniProt O00519); experiment: Inhibition of recombinant human FAAH expressed in Escherichia coli at 1 uM using fluorogenic AAMCA as substrate by fluorimetric assay relative to control
T3 sequence (whole entry): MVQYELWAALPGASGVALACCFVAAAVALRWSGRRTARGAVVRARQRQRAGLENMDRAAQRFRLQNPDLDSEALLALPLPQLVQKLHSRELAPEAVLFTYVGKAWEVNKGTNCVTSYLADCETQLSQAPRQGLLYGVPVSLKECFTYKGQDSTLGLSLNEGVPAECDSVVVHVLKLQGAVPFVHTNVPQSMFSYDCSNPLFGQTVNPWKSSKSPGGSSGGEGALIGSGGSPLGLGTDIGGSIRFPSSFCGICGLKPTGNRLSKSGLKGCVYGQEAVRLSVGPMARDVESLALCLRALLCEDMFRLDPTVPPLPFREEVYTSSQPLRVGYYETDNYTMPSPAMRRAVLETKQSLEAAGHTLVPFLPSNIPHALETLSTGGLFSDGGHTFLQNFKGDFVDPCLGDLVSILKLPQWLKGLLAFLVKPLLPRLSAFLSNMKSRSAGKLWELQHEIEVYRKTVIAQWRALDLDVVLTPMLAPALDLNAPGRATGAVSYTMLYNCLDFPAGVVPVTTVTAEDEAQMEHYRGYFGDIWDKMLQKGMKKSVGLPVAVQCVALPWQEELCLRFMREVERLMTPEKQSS
How it was run: (§1)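 Human recombinant FAAH expressed in E. coli and purified; fluorometric assay with arachidonoyl 7-amino-4-methylcoumarin amide (AAMCA) as substrate; IC50 by curve fitting, or percent inhibition at 1 µM.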

[3] = molecular target: T4, Monoglyceride lipase (Homo sapiens) (UniProt Q99685); experiment: Inhibition of recombinant human hexaHis-tagged MGL expressed in Escherichia coli BL21 (DE3) at 1 uM using fluorogenic AHMMCE as substrate preincubated for 1 hr followed by substrate addition by fluorimetric assay relative to control
T4 sequence (whole entry): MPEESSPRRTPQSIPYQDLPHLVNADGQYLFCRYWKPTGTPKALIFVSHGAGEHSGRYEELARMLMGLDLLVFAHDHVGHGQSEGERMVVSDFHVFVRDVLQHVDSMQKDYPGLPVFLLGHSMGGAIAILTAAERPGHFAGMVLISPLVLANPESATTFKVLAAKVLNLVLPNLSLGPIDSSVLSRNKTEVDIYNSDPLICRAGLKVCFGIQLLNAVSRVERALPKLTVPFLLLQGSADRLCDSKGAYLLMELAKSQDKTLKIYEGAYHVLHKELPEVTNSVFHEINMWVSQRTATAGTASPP
How it was run: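 Human recombinant MGL expressed in E. coli and purified; fluorometric assay using arachidonoyl 7-hydroxy-6-methoxy-4-methylcoumarin ester (AHMMCE) as substrate; IC50 by curve fitting, or percent inhibition at 1 µM.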

[4] = Half life in human liver microsomes at 1 uM in presence of NADPH by LC-MS/MS
[5] = molecular target: T5, N-acylethanolamine-hydrolyzing acid amidase (Homo sapiens) (UniProt Q02083); experiment: Irreversible inhibition of activated human NAAA assessed as ratio of Kinact/Ki using fluorogenic PAMCA and N-4-methylcoumarin as substrate
T5 sequence (whole entry): T2 sequence (Q02083 whole entry)

[6] = molecular target: T6, Fatty-acid amide hydrolase 1 (Homo sapiens, UniProt O00519); experiment: Inhibition of recombinant human FAAH expressed in Escherichia coli using fluorogenic AAMCA as substrate by fluorimetric assay
T6 sequence (O00519 whole entry): T3 sequence (whole entry)
How it was run: as §1

[7] = Half life in rat liver microsomes at 1 uM in presence of NADPH by LC-MS/MS
[8] = Half life in human plasma by HPLC analysis
Homo sapiens [9] = species: Homo sapiens; experiment: Selectivity index, ratio of IC50 for full length human ABHD6 using AHMMCE as substrate preincubated for 1 hr followed by substrate addition by fluorimetric assay to IC50 human NAAA using fluorogenic PAMCA and N-4-methylcoumarin as substrate incubated for 90 mins by fluorescence based assay
Homo sapiens [10] = species: Homo sapiens; experiment: Selectivity index, ratio of IC50 for human hexaHis-tagged MGL expressed in Escherichia coli BL21 (DE3) using fluorogenic AHMMCE as substrate preincubated for 1 hr followed by substrate addition by fluorimetric assay to IC50 human NAAA using fluorogenic PAMCA and N-4-methylcoumarin as substrate incubated for 90 mins by fluorescence based assay
Homo sapiens [11] = species: Homo sapiens; experiment: Selectivity index, ratio of IC50 for human Cathepsin K using […] as substrate preincubated with enzyme for 90 mins followed by substrate addition by fluorimetry analysis to IC50 human NAAA using fluorogenic PAMCA and N-4-methylcoumarin as substrate incubated for 90 mins by fluorescence based assay
Homo sapiens [12] = species: Homo sapiens; experiment: Selectivity index, ratio of IC50 for recombinant human FAAH expressed in Escherichia coli using fluorogenic AAMCA as substrate by fluorimetric assay to IC50 human NAAA using fluorogenic PAMCA and N-4-methylcoumarin as substrate incubated for 90 mins by fluorescence based assay
[13] = molecular target: T2, N-acylethanolamine-hydrolyzing acid amidase; experiment: Inhibition of NAAA (unknown origin)

SMILES: N#CN1CC(CNS(=O)(=O)c2ccccc2)C1
IC50 (Cathepsin K): 50 nM

SMILES: N#CN1CC(OCc2ccc(-c3ccc4c(c3)OCCO4)cc2)(c2ccccc2)C1
IC50 [1]: 6.1 nM
inhibition [2]: 99%
inhibition [3]: 13.5%

SMILES: N#CN1CC(OCc2ccc(Oc3ccccc3)cc2Br)C1
IC50 [1]: 1.03 nM

SMILES: CN(Cc1ccc(-c2ccccc2)cc1)C1CN(C#N)C1
IC50 [1]: 20.8 nM
half-life at 1 µM ([4]; liver microsomes): 11.3 min

SMILES: COc1cccc(-c2ccc(COC3(c4ccccc4)CN(C#N)C3)cc2)c1
IC50 [1]: 9.1 nM
IC50 [6]: 61 nM
half-life at 1 µM ([7]; microsomes): 14.5 min
inhibition [3]: 19.5%
half-life at 1 µM ([4]; microsomes): 15.3 min

SMILES: COc1cccc(-c2ccc(C(=O)NC3(C)CN(C#N)C3)cc2)c1
IC50 [1]: 1.58 nM
half-life [8]: 902 min
inhibition [2]: 23%
inhibition [3]: 11%

SMILES: N#Cc1ccccc1-c1cc(Oc2ccccc2)ccc1COC1CN(C#N)C1
IC50 [1]: 6.6 nM

SMILES: N#Cc1ccc(-c2cc(Oc3ccccc3)ccc2COC2CN(C#N)C2)cc1
IC50 [1]: 2.5 nM

SMILES: N#CN1CC(OCc2ccc(-c3ccc4c(c3)OCO4)cc2)(c2ccccc2)C1
IC50 [1]: 9.2 nM
inhibition [2]: 99%
inhibition [3]: 59%

SMILES: N#CN1CC(OCc2ccc(Oc3ccccc3)cc2-c2ccccc2)C1
IC50 [1]: 8.5 nM

SMILES: COc1cccc(-c2ccc(S(=O)(=O)N3CCC34CN(C#N)C4)cc2)c1
IC50 [1]: 2.8 nM
half-life [8]: 180 min
IC50 [6]: 10.2 nM
inhibition [3]: 14%
Ratio IC50 (Homo sapiens [9]): > 100
Ratio IC50 (Homo sapiens [10]): > 100
Ratio IC50 (Homo sapiens [11]): > 100

SMILES: COc1cccc(-c2ccc(C(=O)N3CCC34CN(C#N)C4)cc2)c1
IC50 [1]: 6.5 nM
half-life [8]: 458 min
inhibition [2]: 6%
Ratio IC50 (Homo sapiens [12]): > 100
inhibition [3]: 4%
Ratio IC50 (Homo sapiens [9]): > 100
Ratio IC50 (Homo sapiens [10]): > 100
Ratio IC50 (Homo sapiens [11]): > 100

SMILES: C[C@H]1[C@H](NC(=O)OCCCCC2CCCCC2)C(=O)N1c1cccc(S(C)(=O)=O)c1
IC50 [13]: 6 nM

Next, values leading:

Ratio [5]: 8.4 ×10⁶ /M/s
IC50 [1]: 0.88 nM
SMILES: COc1cccc(-c2ccc(COC3CN(C#N)C3)cc2)c1OC

IC50 [1]: 1.4 nM
SMILES: N#CN1CC(OCc2ccc(-c3cccc(OCc4ccccc4)c3)cc2)C1

IC50 [1]: 2.8 nM
SMILES: COc1cccc(-c2ccc(COC3CN(C#N)C3)c(OC)c2)c1

IC50 [1]: 67.5 nM
SMILES: COc1cccc(OC)c1-c1ccc(COC2CN(C#N)C2)cc1

Ratio [5]: 2.74 ×10⁶ /M/s
IC50 [1]: 1.6 nM
half-life at 1 µM ([7]; liver microsomes): 8.9 min
half-life at 1 µM ([4]; liver microsomes): 6.8 min
SMILES: N#CN1CC(OCc2ccc(-c3ccc(C(F)(F)F)cc3)cc2)C1

IC50 [1]: 5.8 nM
SMILES: COc1ncccc1-c1ccc(COC2CN(C#N)C2)cc1

Ratio [5]: 3.03 ×10⁶ /M/s
IC50 [1]: 2.8 nM
SMILES: N#CN1CC(OCc2ccc(-c3ccccc3)cc2)C1

IC50 [1]: 5.7 nM
SMILES: COc1ccc(-c2cc(Oc3ccccc3)ccc2COC2CN(C#N)C2)cc1
